This is an account of results in ChEMBL document CHEMBL1139220, “Structure-activity relationship study of prion inhibition by 2-aminopyridine-3,5-dicarbonitrile-based compounds: parallel synthesis, bioactivity, and in vitro pharmacokinetics” (J Med Chem, 2007).

In brackets after ≈: the same amount, converted by molar mass. Activity calls are given as the source filed them. The rule behind the calls is not given here. Some results are limits rather than exact numbers.

The test system of series [1] is ScN2a. Nature of the series: Reduction of PrPSC accumulation in ScN2a cells. The class given is functional, cell-based. The conditions noted are these: Mus musculus. In a few lines:
(§1)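 Scrapie-infected mouse neuroblastoma ScN2a cells, seeded at about 40 000 cells/well, were exposed to compound for 5 days at 37 °C; concentrations up to 25 µM, final DMSO ≤0.25%. Viability was read first with calcein-AM (ex/em 492/525 nm). The same wells were then lysed, Benzonase-treated, digested with proteinase K (1 h, 37 °C), PTA-precipitated and assayed for PrP 27-30 by direct ELISA (D18 antibody, AP/pNPP). Triplicate, three independent experiments.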

The nature of series [2]: Solubility in phosphate buffer at pH 6.5 at 500 uM. The class given is physicochemical.
Series [3] deals with ScN2a. Briefly: Cytotoxicity against ScN2a cells. Format: functional. The conditions noted are these: Mus musculus, read-out: LD50 (the source's name). A digest of the protocol:
as §1

For series [4], the system named is ScN2a. Briefly: Reduction of PrPSC accumulation in ScN2a cells upto 25 uM. The conditions noted are these: Mus musculus. Format: functional, cell-based. In a few lines: as §1
For series [5], the target named is T1, Adenosine receptor A3 (Homo sapiens) (UniProt P0DMS8).
T1 sequence (whole entry): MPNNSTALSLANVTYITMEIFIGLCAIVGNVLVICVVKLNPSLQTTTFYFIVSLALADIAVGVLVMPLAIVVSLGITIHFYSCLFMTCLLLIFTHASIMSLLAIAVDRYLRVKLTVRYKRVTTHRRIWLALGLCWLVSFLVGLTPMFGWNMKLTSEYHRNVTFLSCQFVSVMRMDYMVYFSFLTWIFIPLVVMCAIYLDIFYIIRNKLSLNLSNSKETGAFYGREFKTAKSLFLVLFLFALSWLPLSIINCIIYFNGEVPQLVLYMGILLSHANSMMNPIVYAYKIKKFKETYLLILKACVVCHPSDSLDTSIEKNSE
Nature of the series: Inhibition of human adenosine A3 receptor ar 5 uM realtive to IB-MECA. A digest of the protocol:
(§2)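 Human adenosine receptor subtypes hA1, hA2a and hA3 were tested with compound at 5 µM. Inhibition is expressed relative to a selective reference also used at 5 µM, taken as 100%: DPCPX for hA1, NECA for hA2a, IB-MECA for hA3.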

In series [6] the target is T2, Adenosine receptor A1 (Homo sapiens) (UniProt P30542).
T2 sequence (whole entry): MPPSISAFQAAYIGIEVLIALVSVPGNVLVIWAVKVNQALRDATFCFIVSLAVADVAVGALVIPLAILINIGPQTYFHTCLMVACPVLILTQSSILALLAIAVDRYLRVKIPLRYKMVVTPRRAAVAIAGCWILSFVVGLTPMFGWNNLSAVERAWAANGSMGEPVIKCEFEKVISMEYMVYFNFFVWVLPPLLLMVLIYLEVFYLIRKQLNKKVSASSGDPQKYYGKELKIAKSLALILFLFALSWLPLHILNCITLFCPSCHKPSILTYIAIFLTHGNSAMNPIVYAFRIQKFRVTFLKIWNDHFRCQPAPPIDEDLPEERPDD
Nature of the series: Inhibition of human adenosine A1 receptor at 5 uM relative to DPCPX. A digest of the protocol:
as §2

For series [7], the target named is T3, Adenosine receptor A1 (Homo sapiens, UniProt P30542).
T3 sequence (P30542 whole entry): T2 sequence (whole entry)
Nature of the series: Inhibitory constant aganist human adenosine A1 receptor.

For series [8], the target named is Adenosine receptor A2a (Homo sapiens) (UniProt P29274). Nature of the series: Inhibition of human adenosine A2a receptor at 5 uM relative to NECA. In a few lines: as §2
Chain of Adenosine receptor A2a (Homo sapiens) (P29274 whole entry): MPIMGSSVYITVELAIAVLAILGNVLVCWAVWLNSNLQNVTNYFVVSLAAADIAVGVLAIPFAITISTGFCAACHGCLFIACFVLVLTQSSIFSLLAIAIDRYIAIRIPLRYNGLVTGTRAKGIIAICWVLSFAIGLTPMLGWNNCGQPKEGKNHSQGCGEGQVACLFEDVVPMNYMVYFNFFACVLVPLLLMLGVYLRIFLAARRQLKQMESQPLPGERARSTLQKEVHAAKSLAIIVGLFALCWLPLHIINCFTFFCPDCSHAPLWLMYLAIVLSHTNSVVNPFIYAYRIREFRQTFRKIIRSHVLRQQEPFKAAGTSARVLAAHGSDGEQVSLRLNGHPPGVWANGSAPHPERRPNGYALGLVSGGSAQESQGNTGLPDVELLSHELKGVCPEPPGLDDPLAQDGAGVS

For `N#Cc1c(N)nc(SCCCN2CCCCC2)c(C#N)c1-c1ccco1`, the EC50 in series [1] is 6 µM. Also, the solubility at 500 µM in series [2] is > 400 µM. In addition, the CC50 in series [3] was > 25 µM.
Take `CN(CCSc1nc(N)c(C#N)c(-c2ccco2)c1C#N)Cc1ccccc1`: the result in series [4] was inactive. Besides, in series [3], the CC50 was > 25 µM.
`CN(Cc1cnc2nc(N)nc(N)c2n1)c1ccc(C(=O)N[C@@H](CCC(=O)O)C(=O)O)cc1` [METHOTREXATE]: in series [2], the solubility at 500 µM was > 400 µM.
As to `CCN(CC)CCSc1nc(N)c(C#N)c(-c2ccc(Br)cc2)c1C#N`, the EC50 in series [1] was 6.1 µM. The compound further gave a solubility at 500 µM in series [2] of 200 µM (≈ 86.1 µg/mL). Moreover, the CC50 in series [3] is > 25 µM.
With `N#Cc1c(N)nc(SCCCN)c(C#N)c1-c1ccco1`, the outcome in series [4] was inactive. The CC50 in series [3] was > 25 µM.
For the compound `CCN(CC)CCSc1nc(N)c(C#N)c(-c2ccc(Cl)c(Cl)c2)c1C#N`, in series [1], the EC50 was 7.2 µM. The compound further yielded a solubility at 500 µM in series [2] of 200 µM (≈ 84.1 µg/mL). Besides, the CC50 in series [3] was > 25 µM.
The compound `CCN(CC)CCSc1nc(N)c(C#N)c(-c2ccccc2Cl)c1C#N` showed an EC50 in series [1] of 5.5 µM. In series [2], the solubility at 500 µM is > 400 µM. Further, the inhibition in series [5] was found to be 77%; in series [6], 95%; in series [8] it was 62%. In series [7], this compound displayed a Ki of 0.59 µM. In series [3], the CC50 is > 25 µM.
As for `CNC(=O)[C@H]1O[C@@H](n2cnc3c(NCc4cccc(I)c4)ncnc32)[C@H](O)[C@@H]1O` [IB-MECA], the EC50 in series [1] is > 25 µM.
In the case of `CCN(CC)CCSc1nc(N)c(C#N)c(-c2ccc(Cl)cc2)c1C#N`, in series [1], the midpoint of the response, the EC50, lay at 7.5 µM. The same compound showed a solubility at 500 µM in series [2] of 200 µM (≈ 77.2 µg/mL). Besides, in series [3], the CC50 is > 25 µM.
In the case of `CN(C)CCSc1nc(N)c(C#N)c(-c2ccco2)c1C#N`, the 50% effective concentration (EC50) in series [1] came to 13.9 µM. Further, the CC50 in series [3] is > 25 µM.
On the same counts, the results for `CCN(CC)CCCC(C)Nc1c2ccc(Cl)cc2nc2ccc(OC)cc12` (stereo not drawn) [QUINACRINE] are 0.8 µM and 7.8 µM.
As to `CCN(CC)CCSc1nc(N)c(C#N)c(-c2ccco2)c1C#N`, in series [1], the EC50 was 8.8 µM. The solubility at 500 µM in series [2] was > 400 µM. In addition, the CC50 in series [3] is > 25 µM.
`CCCn1c(=O)c2[nH]c(C3CCCC3)nc2n(CCC)c1=O` [1,3-DIPROPYL-8-CYCLOPENTYLXANTHINE [DPCPX]]: the EC50 in series [1] was > 25 µM.
Turning to `N#Cc1c(N)nc(Sc2ccccc2N)c(C#N)c1-c1ccco1`, the concentration for a half-maximal effect (EC50) in series [1] turned out to be 80 µM. In series [3], the CC50 is > 80 µM.
Take `N#Cc1c(N)nc(SCC(N)=O)c(C#N)c1-c1ccco1`: the outcome in series [4] was inactive. The CC50 in series [3] was > 25 µM.
`CC(C)N(CCSc1nc(N)c(C#N)c(-c2ccco2)c1C#N)C(C)C` returned an EC50 in series [1] of 13.4 µM. Further, in series [3], the CC50 was > 25 µM.
For the compound `COc1ccc(-c2c(C#N)c(N)nc(SCc3ncc[nH]3)c2C#N)cc1`, in series [1], the EC50 was > 25 µM.
The same measure, in the same setting: the value for `N#Cc1c(N)nc(SCc2ncc[nH]2)c(C#N)c1-c1ccccc1` was > 25 µM.
As to `N#Cc1c(N)nc(SCc2ccccc2)c(C#N)c1-c1cccs1`, the outcome in series [4] was inactive. Also, the CC50 in series [3] is > 25 µM.
As for `N#Cc1c(N)nc(SCCN2CCCCC2)c(C#N)c1-c1ccco1`, the EC50 in series [1] came to 8.1 µM. The solubility at 500 µM in series [2] was > 400 µM. Moreover, in series [3], the CC50 is > 25 µM.
On the same counts, the results for `CCN(CC)CCSc1nc(N)c(C#N)c(-c2cccc(Cl)c2Cl)c1C#N` are 4.5 µM, 200 µM (≈ 84.1 µg/mL) and > 25 µM.
In turn, `CN(C)CCCSc1nc(N)c(C#N)c(-c2ccco2)c1C#N` had an EC50 in series [1] of 10.2 µM. In series [2], the solubility at 500 µM is > 400 µM. For the same compound, the CC50 in series [3] was > 25 µM.
Take `CCN(CC)CCSc1nc(N)c(C#N)c(-c2cccc(Br)c2)c1C#N`: the midpoint of the response in series [1], the EC50, lay at 4.3 µM. In addition, in series [3], the CC50 was > 25 µM.
On the same counts, the results for `CCN(CC)CCSc1nc(N)c(C#N)c(-c2cccc(Cl)c2)c1C#N` are 5.3 µM and > 25 µM.
Turning to `CN(C)CCCN1c2ccccc2Sc2ccc(Cl)cc21` [CHLORPROMAZINE], in series [2], the solubility at 500 µM is > 400 µM.
For `CCN(CC)CCSc1nc(N)c(C#N)c(-c2cc(Cl)cc(Cl)c2)c1C#N`, in series [1], the EC50 came to 2.2 µM. Moreover, the CC50 in series [3] is > 25 µM.
`N#Cc1c(N)nc(SCCN2CCOCC2)c(C#N)c1-c1ccco1`: the result in series [4] was inactive. For the same compound, the CC50 in series [3] was > 25 µM.
As for `CCCCN(CCCC)CCSc1nc(N)c(C#N)c(-c2ccco2)c1C#N`, the outcome in series [4] was inactive. In addition, the CC50 in series [3] is > 25 µM.
In the case of `N#Cc1c(N)nc(SCCN2CCCC2)c(C#N)c1-c1ccco1`, a half-maximal response in series [1] (EC50) required 10.6 µM. For the same compound, the solubility at 500 µM in series [2] turned out to be 200 µM (≈ 67.9 µg/mL). In addition, in series [3], the CC50 is > 25 µM.
As to `N#Cc1c(N)nc2sc(C(=O)c3ccccc3[N+](=O)[O-])c(N)c2c1-c1ccco1`, the EC50 in series [1] was 10.9 µM. Besides, the CC50 in series [3] was > 25 µM.

One may read the EC50 as the concentration giving half of the maximal effect. A low value points to an effect from little substance. For orientation: solubility means the dissolved amount per volume that the medium holds. Lower therefore signals little dissolved substance. Usually inhibition stands for how much of the control response was suppressed. The Ki is the dissociation constant of the complex between target and ligand, obtained from inhibition or displacement. A higher Ki goes with lower affinity.
